Molecules are shown by their SMILES.

Data set [1] deals with L1210. Description: Cytotoxicity against mouse L1210 cells overexpressing folate receptor assessed as growth inhibition treated for 24 hrs then incubated 48 hrs with camptothecin by MTT assay in presence of camptothecin. Format: functional, cell-based. Summed up:
(§1)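 Cells were seeded at 8000–10000 per well and preincubated 24 h. Taxoid was given first for 24 h at 37 °C. An equimolar amount of camptothecin was then added for another 48 h at 37 °C. Viability was read by MTT at 570 nm, and IC50 came from a four-parameter logistic fit, in triplicate.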

Data set [2] is described as follows: Cytotoxicity against mouse ID8 cells overexpressing biotin receptor assessed as growth inhibition at 1:1 compound to camptothecin ratio after 72 hrs by MTT assay in presence of camptothecin. Format: functional, cell-based. As to conditions: ID8, 72 h; call rule not given here. In short, it runs like this:
(§2)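 Cells were exposed simultaneously to an equimolar taxoid/camptothecin mixture for 72 h at 37 °C. Viability was read by MTT (0.5 mg/mL, 3 h, absorbance 570 nm). IC50 came from a four-parameter logistic fit of viability against concentration, in triplicate.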

Data set [3] concerns MCF7. Description: Cytotoxicity against human MCF7 cells overexpressing biotin receptor assessed as growth inhibition pretreated for 24 hrs with camptothecin then incubated for 48 hrs by MTT assay in presence of camptothecin. Format: functional, cell-based. Summed up: (§3)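 Cells were seeded at 8000–10000 per well and preincubated 24 h. Camptothecin serial dilutions were given first for 24 h at 37 °C. An equimolar amount of taxoid was then added for a further 48 h at 37 °C. Viability was read by MTT at 570 nm, and IC50 came from a four-parameter logistic fit, in triplicate.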

Data set [4] can be described thus: Cytotoxicity against mouse ID8 cells overexpressing biotin receptor assessed as growth inhibition after 72 hrs by MTT assay. Format: functional, cell-based. In short, it runs like this:
(§4)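 Continuous 72 h exposure at 37 °C. Cells were seeded at 0.5–1.5 × 10^4 per well, and adherent lines were left to settle overnight before the medium was refreshed. DMSO was ≤1%. Read-out was MTT (0.5 mg/mL, 3 h), with formazan dissolved in 0.1 N HCl/2-propanol plus 10% Triton X-100 and absorbance read at 570 nm. IC50 came from a four-parameter logistic fit, in triplicate.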

The nature of data set [5]: Cytotoxicity against mouse ID8 cells overexpressing biotin receptor assessed as growth inhibition treated for 24 hrs then incubated 48 hrs with camptothecin by MTT assay in presence of camptothecin. Format: functional, cell-based. Summed up: as §1
In data set [6] the test system is MX1. The data set is described as follows: Cytotoxicity against human MX1 cells overexpressing biotin receptor assessed as growth inhibition at 1:1 compound to camptothecin ratio after 72 hrs by MTT assay in presence of camptothecin. As to conditions: MX1, 72 h. Format: functional, cell-based. Summed up:
as §2

Data set [7] relates to MX1. The data set is described as follows: Cytotoxicity against human MX1 cells overexpressing biotin receptor assessed as growth inhibition treated for 24 hrs then incubated 48 hrs with camptothecin by MTT assay in presence of camptothecin. The data set is classed as functional, cell-based. In short, it runs like this: as §1
The test system of data set [8] is MCF7. The data set is described as follows: Cytotoxicity against human MCF7 cells overexpressing biotin receptor assessed as growth inhibition after 72 hrs by MTT assay. Format: functional, cell-based. Summed up: as §4
The subject of data set [9] is L1210. Description: Cytotoxicity against mouse L1210 cells overexpressing biotin receptor assessed as growth inhibition after 72 hrs by MTT assay. The settings on record: L1210, 72 h.
The subject of data set [10] is MCF7. The data set is described as follows: Cytotoxicity against human MCF7 cells overexpressing biotin receptor assessed as growth inhibition treated for 24 hrs then incubated 48 hrs with camptothecin by MTT assay in presence of camptothecin. Format: functional, cell-based. Summed up: as §1
For data set [11], the system named is L1210. Description: Cytotoxicity against mouse L1210 cells overexpressing folate receptor assessed as growth inhibition pretreated for 24 hrs with camptothecin then incubated for 48 hrs by MTT assay in presence of camptothecin. Format: functional, cell-based. Summed up:
as §3

The nature of data set [12]: Cytotoxicity against mouse ID8 cells overexpressing biotin receptor assessed as growth inhibition pretreated for 24 hrs with camptothecin then incubated for 48 hrs by MTT assay in presence of camptothecin. The data set is classed as functional, cell-based. In short, it runs like this: as §3
For data set [13], the system named is MX1. Description: Cytotoxicity against human MX1 cells overexpressing biotin receptor assessed as growth inhibition after 72 hrs by MTT assay. The data set is classed as functional, cell-based. Summed up: as §4
Data set [14] deals with MX1. The data set is described as follows: Cytotoxicity against human MX1 cells overexpressing biotin receptor assessed as growth inhibition pretreated for 24 hrs with camptothecin then incubated for 48 hrs by MTT assay in presence of camptothecin. Format: functional, cell-based. Summed up:
as §3

In data set [15] the test system is L1210. The data set is described as follows: Cytotoxicity against mouse L1210 cells overexpressing folate receptor assessed as growth inhibition at 1:1 compound to camptothecin ratio after 72 hrs by MTT assay in presence of camptothecin. As to conditions: L1210, 72 h. The data set is classed as functional, cell-based. In short, it runs like this:
as §2

Data set [16] relates to MCF7. The data set is described as follows: Cytotoxicity against human MCF7 cells overexpressing biotin receptor assessed as growth inhibition at 1:1 compound to camptothecin ratio after 72 hrs by MTT assay in presence of camptothecin. As to conditions: MCF7, 72 h. Format: functional, cell-based. Summed up:
as §2

Data set [17] can be described thus: Cytotoxicity against human WI38 cells assessed as growth inhibition after 72 hrs by MTT assay. The settings on record: WI-38, 72 h.
Data set [18] has as its system L1210. The data set is described as follows: Cytotoxicity against mouse L1210 cells overexpressing folate receptor assessed as growth inhibition after 24 hrs by MTT assay. Format: functional, cell-based. In short, it runs like this:
(§5)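 Conjugate was incubated with cells for 24 h at 37 °C, then removed by PBS washing. GSH-OEt (6 equiv to conjugate) in medium was added to release drug, followed by a further 48 h at 37 °C (72 h total). Read-out was MTT at 570 nm. IC50 came from a four-parameter logistic fit, in triplicate.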

Data set [19] deals with MCF7. The data set is described as follows: Cytotoxicity against human MCF7 cells overexpressing biotin receptor assessed as growth inhibition after 24 hrs by MTT assay. Format: functional, cell-based. Summed up:
as §5

Data set [20] is described as follows: Cytotoxicity against human WI38 cells overexpressing biotin receptor assessed as growth inhibition after 72 hrs by MTT assay. The data set is classed as functional, cell-based. As to conditions: wi-38. In short, it runs like this:
as §4

Data set [21] relates to L1210. Description: Cytotoxicity against mouse L1210 cells overexpressing folate receptor assessed as growth inhibition after 72 hrs by MTT assay. Format: functional, cell-based. Summed up:
as §4

The nature of data set [22]: Cytotoxicity against mouse ID8 cells overexpressing biotin receptor assessed as growth inhibition after 24 hrs by MTT assay. Format: functional, cell-based.
Data set [23] relates to MX1. The data set is described as follows: Cytotoxicity against human MX1 cells overexpressing biotin receptor assessed as growth inhibition after 24 hrs by MTT assay. The data set is classed as functional, cell-based. In short, it runs like this:
as §5

Data set [24] deals with MCF7. Description: Drug uptake in human MCF7 cells at 10 uM after 10 hrs by confocal fluorescence microscopy analysis. Format: ADME, cell-based. As to conditions: mcf7, 10 h. Summed up:
(§6)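 Cells were incubated with 10 μM conjugate at 37 °C for 10 h, washed thoroughly, and resuspended in PBS. Internalization was imaged by confocal microscopy using camptothecin's intrinsic fluorescence.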

Data set [25] is described as follows: Drug uptake in mouse ID8 cells at 10 uM after 10 hrs by confocal fluorescence microscopy analysis. The data set is classed as ADME, cell-based. The settings on record: id8, 10 h. In short, it runs like this:
as §6

For the molecule `CC(=O)O[C@@]12CCO[C@@H]1C[C@H](O)[C@@]1(C)C(=O)[C@H](OC(=O)C3CC3)C3=C(C)[C@@H](OC(=O)[C@H](O)[C@H](C=C(C)C)NC(=O)OC(C)(C)C)C[C@@](O)([C@@H](OC(=O)c4ccccc4)[C@H]21)C3(C)C`, the IC50 in the data set on L1210 [1] was found to be 3.51 nM; in data set [2], 1.02 nM; with MCF7 [3], 79.2 nM; in data set [4] (Mus musculus, ID8, 72 h) it was 1.11 nM; in data set [5] it was 0.96 nM; in the data set on MX1 [6], 1.88 nM. The IC50 in the data set with MX1 [7] stood at 1.98 nM; in the data set on MCF7 [8] (Homo sapiens, MCF7, 72 h) it was 0.44 nM; in the data set on L1210 [9], 2.14 nM; with MCF7 [10] it was 0.33 nM; in the data set with L1210 [11], 949 nM; in data set [12], 110 nM. The IC50 in the data set on MX1 [13] (Homo sapiens, MX1, 72 h) was 2.01 nM; in the data set on MX1 [14], over 5000 nM; in the data set with L1210 [15], 4.14 nM; in the data set with MCF7 [16] it was 0.4 nM; in data set [17], 5.89 nM.
For `CC(=O)O[C@@]12CCO[C@@H]1C[C@H](O)[C@@]1(C)C(=O)[C@H](OC(=O)C3CC3)C3=C(C)[C@@H](OC(=O)[C@H](OC(=O)Cc4ccccc4SSC(C)CCC(=O)NCCNc4nc(NCCOCCOCCOCCNC(=O)CCCC[C@@H]5SC[C@@H]6NC(=O)N[C@@H]65)nc(NCc5cn(CCOCCOCCOCCNC(=O)CCC(C)SSc6ccccc6CC(=O)Oc6ccccc6)nn5)n4)[C@H](C=C(C)C)NC(=O)OC(C)(C)C)C[C@@](O)([C@@H](OC(=O)c4ccccc4)[C@H]21)C3(C)C` (stereo not given in full), the IC50 came to 14.4 nM with L1210 [18] (l1210); 26.7 nM in [4] (id8); 9.9 nM with MCF7 [19] (mcf7); 941 nM in data set [20]; 23.1 nM with MCF7 [8] (mcf7); 50.9 nM in the data set with L1210 [21]. In addition, the values for the IC50 (in data set [22] (id8); in the data set on MX1 [13] (mx1); with MX1 [23] (mx1)) were 15.6 nM, 66.9 nM and 23.6 nM, respectively.
Regarding `CC[C@@]1(OC(=O)Cc2ccccc2SSC(C)CCC(=O)NCCOCCOCCOCCn2cc(CNc3nc(NCCNC(=O)CCC(C)SSc4ccccc4CC(=O)Oc4ccccc4)nc(NCCOCCOCCOCCNC(=O)CCCC[C@@H]4SC[C@@H]5NC(=O)N[C@@H]54)n3)nn2)C(=O)OCc2c1cc1n(c2=O)Cc2cc3ccccc3nc2-1` (stereo not given in full), the IC50 was 177 nM in the data set on L1210 [18] (l1210); over 5000 nM in data set [4] (id8); 538 nM with MCF7 [19] (mcf7); 1440 nM in [20]; 1260 nM in the data set with MCF7 [8] (mcf7); 319 nM in the data set on L1210 [21]. Besides, the IC50 is 2390 nM in [22] (id8), over 5000 nM in the data set on MX1 [13] (mx1) and over 5000 nM in the data set with MX1 [23] (mx1).
For `CC[C@@]1(OC(=O)CCC(=O)NCCOCCOCCOCCn2cc(CNc3nc(NCCNC(=O)CCC(C)SSc4ccccc4CC(=O)O[C@@H](C(=O)O[C@H]4C[C@@]5(O)[C@@H](OC(=O)c6ccccc6)[C@@H]6[C@]7(OC(C)=O)CCO[C@@H]7C[C@H](O)[C@@]6(C)C(=O)[C@H](OC(=O)C6CC6)C(=C4C)C5(C)C)[C@H](C=C(C)C)NC(=O)OC(C)(C)C)nc(NCCOCCOCCOCCNC(=O)CCCC[C@@H]4SC[C@@H]5NC(=O)N[C@@H]54)n3)nn2)C(=O)OCc2c1cc1n(c2=O)Cc2cc3ccccc3nc2-1` (stereo not given in full), the IC50 stood at 13.7 nM in the data set on L1210 [18] (l1210); 25.6 nM in [4] (id8); 9.4 nM with MCF7 [19] (mcf7); 868 nM in data set [20]; 21.1 nM in the data set with MCF7 [8] (mcf7); 42.5 nM with L1210 [21]. Also, the results for the 50% inhibitory concentration (IC50) (in data set [22] (id8); in the data set with MX1 [13] (mx1); in the data set with MX1 [23] (mx1)) were 10.3 nM, 65.1 nM and 20.8 nM, respectively.
In the case of `CC[C@@]1(OC(=O)Cc2ccccc2SSC(C)CCC(=O)NCCOCCOCCOCCn2cc(CNc3nc(NCCNC(=O)CCC(C)SSc4ccccc4CC(=O)O[C@@H](C(=O)O[C@H]4C[C@@]5(O)[C@@H](OC(=O)c6ccccc6)[C@@H]6[C@]7(OC(C)=O)CCO[C@@H]7C[C@H](O)[C@@]6(C)C(=O)[C@H](OC(=O)C6CC6)C(=C4C)C5(C)C)[C@H](C=C(C)C)NC(=O)OC(C)(C)C)nc(NCCOCCOCCOCCNC(=O)CCCC[C@@H]4SC[C@@H]5NC(=O)N[C@@H]54)n3)nn2)C(=O)OCc2c1cc1n(c2=O)Cc2cc3ccccc3nc2-1` (stereo not given in full), the IC50 turned out to be 7.4 nM with L1210 [18] (Mus musculus, L1210, 24 h); 23.4 nM in data set [4] (Mus musculus, ID8, 72 h); 3.2 nM in the data set with MCF7 [19] (Homo sapiens, MCF7, 24 h); 19 nM with MCF7 [8] (Homo sapiens, MCF7, 72 h); 5.7 nM in data set [22] (Mus musculus, ID8, 24 h); 39.1 nM in the data set with L1210 [9]. The IC50 came to 51.7 nM in the data set with MX1 [13] (Homo sapiens, MX1, 72 h); 9.8 nM in the data set on MX1 [23] (Homo sapiens, MX1, 24 h); 742 nM in data set [17]. Also, the Drug uptake result (in the data set on MCF7 [24]; in [25]) was “Active” throughout.
With `CC[C@@]1(O)C(=O)OCc2c1cc1n(c2=O)Cc2cc3ccccc3nc2-1` [CAMPTOTHECIN], the IC50 in data set [4] (Mus musculus, ID8, 72 h) was 474 nM; in the data set on MCF7 [8] (Homo sapiens, MCF7, 72 h), 65.1 nM; with L1210 [9], 510 nM; in the data set on MX1 [13] (Homo sapiens, MX1, 72 h), 1700 nM; in data set [17], 786 nM.
